According to the EternaBench riboswitch data:

System: MS2 coat protein
Assay: apparent Kd, MS2 coat protein; higher = weaker binding; RNA-MaP array; FMN 200 µM where present
Summary of the method: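 The apparent Kd is the median of filtered binding-curve fits, one per cluster, to green signal normalised to red-channel RNA signal and control-cluster median Fmax. The clusters were on Illumina sequencing chips, and stalled E. coli RNA polymerase had transcribed the designs on them. Titration used SNAP-549-labelled MS2 coat protein from 0.7 or 1.5 nM, doubling to 3 µM, without and then with constant ligand, in 100 mM Tris-HCl pH 7.5, 80 mM KCl, 4 mM MgCl2, BSA, DTT, yeast tRNA and Tween-20.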

[1] = designed as: OFF switch for flavin mononucleotide, no ligand
[2] = ligand present: flavin mononucleotide, designed as: OFF switch for flavin mononucleotide
[3] = designed as: ON switch for flavin mononucleotide, no ligand
[4] = ligand present: flavin mononucleotide, designed as: ON switch for flavin mononucleotide

Sequence	apparent Kd [1]	apparent Kd [2]	apparent Kd [3]	apparent Kd [4]
AAUAUAAGAGCUGGUAAACUCAAAACAUGAGGAUCACCCAUGUAGGAUAUCAGCACGAUAAGUGCUGAGAAGGACAUCCAGCUC	15 nM	16.1 nM	–	–
AUACAUGAGGAUCACCCAUGUUACUGGGUCUUAAUAGAUCGUAGAAGGAUGUUAUUAUUAAUUUCAUAGGAUAUACUAUUUAGU	48.3 nM	32.9 nM	–	–
GACUAGGCAGGAUAUACAUGAGGAUCACCCAUGUGUCUGCGAUAGGCACGUGAUUACUGUAGAAGGGCCUUGAC	–	44.1 nM	–	–
CCCGCGAUGUCAGGAUAUAGUCGGAGGUGCAGACUAGAAGGGACAUGAGGAUCACCCAUGUGCGUGAAAAUUUGAAACCCAGGU	46.5 nM	164 nM	–	–
GGACGUCUCAUUAACAUGAGGAUCACCCAUGUCAAAAGACAUGAGGAUAUGGAUCCUAAUUGGAUCCAGAAGGCAUGGACGUCC	–	–	939 nM	59.2 nM
GAUAUGUUAGGAUAUCAAACCUUGUUGAAUCAACGAGCCAGUGAGAAGGAACAUGAGGAUCACCCAUGUGUCCG	16.2 nM	16.3 nM	–	–
AGAAAGGCAGGAUAUACAUGAGGAUCACCCAUGUUAAGAAAGACGGAAACGUCAAGAAGUAGAAGGGCCAAGAA	23.4 nM	21.1 nM	–	–
ACGUUAAUUCGAGGAUAUCGGUGAUUUAUAUUACGAGAAGGCGAUAAUUGUGAUAAACUUAUAGACAUGAGGAUCACCCAUGUA	–	–	42.7 nM	38.8 nM
UUAAAUCAUGUAGGAUAUGCAUGGCGAAGCUACGCAGAAGGACAUGAGGAUCACCCAUGUUAUAGCUACAGAGUUCUGUGGCAA	102 nM	233 nM	–	–
CAGUACUGAGGAUAUACAUGAGGAUCACCCAUGUGUCCUAGCUAGGAUACUAGCAUUAGUAGAAGGCAGUACUG	18 nM	213 nM	–	–
CUUUCGUGAGGAUAUCAGUAGUAAUAAAAUAAAAUUACUACUGAGAAGGCACAUGAGGAUCACCCAUGUUCCUC	25 nM	138 nM	–	–
GGAGCACACAUUAACAUGAGGAUCACCCAUGUCUAAAGACAUGAGGAUAUGGAUCCGAAAAGGAUCCAGAAGGCAUGGUGCUCC	–	–	207 nM	11.7 nM
UCGCUGCGAGGAUAUACGUGCGCGCGCUUUCGUUUGCGCGUACAUGAGGAUCACCCAUGUAGAAGGCGCGCUGC	16.2 nM	15.8 nM	–	–
CAGUACUGAGGAUAUACAUGAGGAUCACCCAUGUGUUCCAGCUAGGAAACUAGCAAAAUUAGAAGGCAGUACUG	11.7 nM	20.7 nM	–	–
CUUUUGUGAGGAUAUCAGUAGUAGAACAAUAGUACUACUACUGAGAAGGCACAUGAGGAUCACCCAUGUACCUC	19.4 nM	69.7 nM	–	–
GUCAGCUCGUGAGGAUAUACUACACUGCUUCGGCAGUGUAUUAAGAUCACAUGAGGAUCACCCAUGUAGAAGGCACGAGCUGAU	5.95 nM	17 nM	–	–
AACAAUCUAUCUGAGGAUAUCAUGAAAAAAACAUGAGGAUCACCCAUGUGCAGGAAAACUGCAUAUGAGAAGGCAGAUAGAUUGG	–	–	618 nM	31.6 nM
AGCAGACGAGGAUAUAAAUUUGAUAACAUGAGGAUCACCCAUGUGAUCGAUAGAUCAAAUUUAGAAGGCGUCUGCU	647 nM	940 nM	–	–
GGCGUGUUAGGAUAUCGCGGCGGCGGCGUUUGUUGUUGUUGUGAGAAGGAACAUGAGGAUCACCCAUGUGUGCC	62.7 nM	295 nM	–	–
CGGCGGGCAGGAUAUACAUGAGGAUCACCCAUGUGUGUCCAUACGCGUGAGUCCUCGUGUAGAAGGGUUUGUUG	14.9 nM	13.4 nM	–	–
GCGUGGUUCUAGAAGGUGCUAGCGAUAAGCUAGCAAGGAUAUAGACAUGAGGAUCACCCAUGUCUUAAAGAAAUGGACACACGC	5.04 nM	5.55 nM	–	–
CAGCCCUGAGGAUAUCCCUCCUUGUACAUGAGGAUCACCCAUGUUCUCCUCUGGGCCUUGGGAGAAGGCAGAUCUC	56.9 nM	49.5 nM	–	–
AGAUCGAGUGUGAGGAUAUUGACCGGACGACCCAUCGAGAAGGCACAUGAGGAUCACCCAUGUGAUUCGGCUCA	17.7 nM	26.4 nM	–	–
UUUAGUUGCGGGCAGGAUAUGUGUUAAAAUACAUGAGGAUCACCCAUGUGCGGGUAUAACACCCGACAGAAGGGCCAAUCGCGAC	–	–	73.6 nM	24.4 nM

Sequence	apparent Kd [1]	apparent Kd [2]	apparent Kd [3]	apparent Kd [4]
GUCGGAAACGACAAAAGUAGCAUAGGAGAAGGUUCAUUAAACAUGAGGAUCACCCAUGUAAUUGGAAAGGAUAUCCUAUGCUAC	–	–	5.04 nM	5.06 nM
GGCAGACAUGAGGAUCACCCAUGUCAGGAUAUUAGGCGAUCGUCGAUAGACGAUAGCCUGAGAAGGGACAUGCC	23.8 nM	54.1 nM	–	–
GCUGACGUAGGAUAUCAAUAGCCUCACAUGAGGAUCACCCAUGUCGGUAGGUGUACUGGAUGAGAAGGACGUCGUU	38.3 nM	23.9 nM	–	–
GUGCACAUUCGAGGAUAUCGGAGAGGAAUCCUUCGAGAAGGCGAUUCAUGCUGUGUUAUUCUGGACAUGAGGAUCACCCAUGUG	–	–	192 nM	97.8 nM
GGUACCAUCACAGGAUAUGCUUUCCAUUGGGAAGCAGAAGGGUGUAACAUGAGGAUCACCCAUGUGGUGCCAGGGCGUGAGCCU	–	–	217 nM	15.2 nM
AAGAAACAUGAGGAUCACCCAUGUAAAUUUAAGAGAGGAUAUCGUACAUGGAAGAUUUAACGAGAAGGCUCUAGAA	–	–	26 nM	16.1 nM
CUGCCACAUGAGGAUCACCCAUGUGAGGAUAUGGCCUGUUUGGCGUGUGCUGGCUCUGUCAGAAGGCGCGUGGG	24.1 nM	33.9 nM	–	–
GUCGGAAACGACAAUGAUAGGACUGAGGAUAUACAUAAAUAAAUCCUUACAUGAGGAUCACCCAUGUAGAAGGCAGUCCUAUCU	47.2 nM	590 nM	–	–
AAACAAGGAUCAGGAUAUGUGAAAGUAGACCGACAUGAGGAUCACCCAUGUACGACAAGACUCGUACAGAAGGGAUGCACAUGA	–	–	73.3 nM	165 nM
UCACGGGAUUGAGGAUAUAUUUAAAUUUUUACAAUAGAAGGCAAAUUUUUAGUUUUUUCACUUUACAUGAGGAUCACCCAUGUU	28.8 nM	24.5 nM	–	–
CCUGCACAUGAGGAUCACCCAUGUUAGGAUAUCUCGCCGCCUAAACGAAUGGUGGCCCAGAGAAGGAACAGGGC	28.6 nM	41.3 nM	–	–
GUUUUUCCUCAUGUACAUGAGGAACAUGAGGAUCACCCAUGUAGAAGGAAUUUUUUUAAGUUUAGUUAGGAUAUACAUAUAUUU	72.9 nM	64.5 nM	–	–
UUUUCCAGAGGAUAUGCGAAUAAAUAAAACUUUUUUUUUUAACAUGAGGAUCACCCAUGUAGAAGGCUGAUUUU	47.9 nM	48.5 nM	–	–
UUAAAUCAUGUAGGAUAUGCAUGGCGAAGCUACGCAGAAGGACAUGAGGAUCACCCAUGUUCUAGCUACCGAGUACGGUGGCAA	20.6 nM	86.3 nM	–	–
AGUCUGAGAGGAUAUACAAGGGAAAAAAAAGUAAGAUCCCUACAUGAGGAUCACCCAUGUAGAAGGCUCUGACA	98 nM	43.8 nM	–	–
AUAUAUAUAUCAGGAUAUGGACAGGCCUGUUCGUAUUAAGACAUUAACAUGAGGAUCACCCAUGUCCAGAAGGGAUAUAUAUAU	109 nM	86.9 nM	–	–
UUGUUAGGGAGAGGAUAUUGACAUGAGGAUCACCCAUGUACUUGGGAGUGUUUACUGAAUUCUUACGAGAAGGCUUACAAAUUU	165 nM	105 nM	–	–
GAGUGCUGAGGAUAUACAUGAGGAUCACCCAUGUGCUUCAGCUAGGAGACUAGCAUUGGUAGAAGGUAGUACUC	11.7 nM	15.4 nM	–	–
GGCUGCAAUUAUGAGGAUAUGUUCGGAUGAACAUGAGGAUCACCCAUGUGGCGAUAGCUAUCUGUGCAGAAGGUGUAGUGGUAGC	–	–	213 nM	61.8 nM
CGGUUGCGAGGAUAUAUGACAUGUUGCGCCGGAACUCCGCCACAUGAGGAUCACCCAUGUAGAAGGCGCAACUU	14.4 nM	15.3 nM	–	–
CUGUUAUAGGUCCAGAAUUACAACAUGAGGAUCACCCAUGUGCAGGAUAUCGGGUUAAUUUUCGACGAGAAGGGCAUAGUCACG	33.5 nM	64.1 nM	–	–
CGCUGUCUCGCAGGAUAUGCAUUGGAUUACAAUGCAGAAGGGCGAUUACAUGAGGAUCACCCAUGUGUUGACAGUGAAGAAUAG	–	–	96.6 nM	22.2 nM
GUACGUGGACAGAAGGUGACAUGAGGAUCACCCAUGUUAGUUCGGGUACGAGCGAUCCGCGUGAUUGAGGAUAUGUCUGCGGGC	69.1 nM	175 nM	–	–
GAGAAGUCAGGAUAUGCAUGGCGGGACUUGCGUCGUGGCGUGCAGAAGGGACAUGAGGAUCACCCAUGUGGAGG	169 nM	243 nM	–	–
